High-throughput results deposited in PubChem by several laboratories.
A selection: hits, their analogues and other compounds. The true share with any hit is near 4.1%.
KCNK3 inh: human KCNK3 channel inhibition, primary screen. O14649. CHO-KCNK3 thallium flux, FluxOR fluorescence; hits give low values. B-score at 10 µM. hit rate 0.84% among 340,000. AID 602410;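 active = B-score under library mean minus 4 SD, starting fluorescence ratio at most library mean plus 5 SD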;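 also: more negative B-score means stronger inhibition of thallium flux through KCNK3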
Target sequence (O14649 whole entry, looked up): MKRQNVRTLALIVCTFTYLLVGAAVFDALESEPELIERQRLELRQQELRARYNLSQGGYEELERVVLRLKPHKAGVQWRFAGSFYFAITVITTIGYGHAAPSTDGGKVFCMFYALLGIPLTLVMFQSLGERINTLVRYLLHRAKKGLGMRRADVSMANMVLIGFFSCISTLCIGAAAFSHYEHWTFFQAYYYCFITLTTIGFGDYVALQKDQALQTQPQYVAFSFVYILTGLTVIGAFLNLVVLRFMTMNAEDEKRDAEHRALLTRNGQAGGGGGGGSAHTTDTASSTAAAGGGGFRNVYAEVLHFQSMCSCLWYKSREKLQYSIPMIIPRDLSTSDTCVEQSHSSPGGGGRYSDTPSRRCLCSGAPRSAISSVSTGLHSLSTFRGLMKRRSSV
KCNK9 block: blocks the human KCNK9 two-pore domain potassium channel | HEK293 KCNK9, FluxOR thallium flux fluorescence; hits give low values | B-score at 10 µM | hit rate 1.2% among 310,000;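 active = ratio B-score over 3 SD below the library mean, with starting fluorescence within 5 SD of its mean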;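 also: negative B-score means less thallium flux so channel inhibition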
Cl transport mod: KCC2 (human) Cl- transport modulation. Q9H2X9. KCC2 cells, thallium flux FluoZin-2 fluorescence. B-score of Tl+ flux slope (higher = more flux/activation; lower = inhibition) at 10 µM. hit rate 2.2% among 190,000;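 active = thallium flux slope and its plate-corrected score both differing from the plate sample mean at a set confidence after two filtering rounds, in either direction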;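 also: slope of fluorescence scaled to starting intensity during 10 to 20 s after thallium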
hERG protect: shields human hERG channel from block by proarrhythmic agents; Q12809; CHO-hERG, FluxOR thallium flux, dofetilide IC70 present; activation (rescue from dofetilide block), less the hit threshold, % at 10 µM; hit rate 0.51% among 310,000; AID 1511;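 active = activation above the mean of controls blocked by dofetilide plus 5 SD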;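 also: thallium influx through hERG after potassium depolarization seen as dye fluorescence rise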
KCNQ1 block: inhibitors of human KCNQ1 potassium channel; CHO-K1 KCNQ1, FluxOR thallium flux fluorescence; hits give high values; B-score at 10 µM; P51787; hit rate 1.3% among 310,000;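 active = compounds whose thallium flux B-score, printed positive for inhibition, exceeds three library SD while starting fluorescence stays within three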;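 also: channel opened by potassium depolarization with thallium stimulus after 20 min compound exposure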
KCNQ1 pot: human KCNQ1 channel potentiation or activation | P51787 | CHO-K1 KCNQ1, thallium flux FluxOR fluorescence; hits give high values | B-score at 10 µM | hit rate 0.35% among 310,000;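 active = fluorescence ratio B-score, a plate-corrected score, at least three library SD, with initial intensity B-score within 5 SD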
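assay system = CHO-K1 cells stably expressing KCNQ1 | medium = assay buffer, equal DMSO in all wells | timing = 37 °C overnight plating, 90-min dark dye load, 20-min compound pretreatment | measured by = kinetic FluxOR thallium fluorescence, 10-s 1-Hz baseline, 110-s post-stimulus read | measure = fluorescence change relative to baseline, converted to B score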
An asterisk follows results filed as active; i = inactive; nt = no result given; ! = not confirmed by another sample.

SMILES	KCNK3 inh	KCNK9 block	Cl transport mod	hERG protect	KCNQ1 block	KCNQ1 pot
CCN(CC)CCn1c(=S)[nH]c2cc(C(=O)N3CC(C)CC(C)C3)ccc2c1=O (centres undefined)	i	i	nt	-5.5	i	i
CCc1c(C)sc(NC(=O)c2cccs2)c1C(=O)OC(C)C	i	-6.59*	nt	-9.6	i	i
CC1CCCCC1NC(=O)Cn1nc(-c2ccccc2)ccc1=O (centres undefined)	i	i	-2.13	4.9*	i	i
COc1ccc(/C(N)=N/OC(=O)c2cccs2)cc1	i	i	0.163	-15.4	i	i
CC(C)(C)c1ccc(C(=O)c2c[nH]c(C(=O)NCCCn3ccnc3)c2)cc1	i	i	-0.107	-9.7	i	i
COc1ccc(C2N=C(c3ccccc3)C(C)(C)N2O)cc1 (centres undefined)	i	i	0.0137	5.9*	i	i
COc1ccc(N(CC(=O)NC2CC3CCC2C3)S(=O)(=O)c2ccc(C)cc2)cc1OC (centres undefined)	i	i	nt	-8.9	i	i
O=[N+]([O-])c1ccc(N2N=C(c3ccco3)CC2c2ccccc2)cc1 (centres undefined)	i	i	0.139	-6.5	11*	i
O=C(Cn1cnc2scc(-c3ccc(F)cc3)c2c1=O)N1CCOCC1	i	i	0.0973	-1.7	i	i
CC(=O)CCSc1ncnc2sc(-c3ccccc3)cc12	i	i	nt	-9.3	i	i
COC(=O)CCCC(=O)N1CCCC(C(=O)c2ccccc2SC)C1 (centres undefined)	i	i	nt	-8.4	i	i
CCOC(=O)c1ccc(NC(=O)N2CCN(Cc3cccc(F)c3)CC2)cc1	i	i	-2.97*	-14.0	i	i
C/C(=N\NC(=O)c1cc2ccccc2cc1O)c1ccc(C)o1	i	i	nt	8.9*	i	26*
CS(=O)(=O)c1ccc(NCCN2CCOCC2)c([N+](=O)[O-])c1	i	i	nt	-1.1	i	i
CCN1CCN(C(c2ccccc2)c2nnnn2CCc2ccc(OC)c(OC)c2)CC1 (centres undefined)	i	i	1.17	-6.8	i	i
CC(C)(C)C1CCC(=NNC(=O)CN(c2ccccc2)S(C)(=O)=O)CC1 (centres undefined)	i	i	0.93	-6.3	i	i
O=[N+]([O-])c1cccc(-c2ccc(/C=N/Nc3nc(N4CCCCC4)nc(N4CCCCC4)n3)o2)c1	i	i	-1.78	-15.7	7*	i
Cc1ccc(NCN2C(=O)C3CC=C(Cl)CC3C2=O)cc1 (centres undefined)	i	i	0.231	-7.1	i	i
CC1CCCN(C(=O)c2ccc(Cl)c(S(=O)(=O)N3CCCCCC3)c2)C1 (centres undefined)	i	nt	nt	nt	nt	nt
C[S+](CC[C@H](N)C(=O)O)C[C@H]1O[C@@H](n2cnc3c(N)ncnc32)[C@H](O)[C@@H]1O (some centres undefined)	i	nt	nt	nt	nt	nt
CCC(C)Nc1nc(N)c([N+](=O)[O-])c(Nc2ccccc2OC)n1 (centres undefined)	i	-7.93*	0.4	-4.9	i	i
COc1ccccc1-n1c(-c2ccccc2)c[n+]2c1CCc1ccccc1-2	-9.48*!	-7.79*	0.526	-20.2	9*!	i
CN(C(=S)NC(=O)c1ccc(F)cc1)C1CCCCC1	i	i	nt	2.7	i	8*
CC1CCN(C(=S)c2ccccc2O)CC1	i	i	0.408	-16.3	i	i
Cc1ccccc1S(=O)(=O)NC(=NCc1ccc(F)cc1)c1ccccc1	-9.26*	nt	nt	nt	nt	nt
SMILES	KCNK3 inh	KCNK9 block	Cl transport mod	hERG protect	KCNQ1 block	KCNQ1 pot
CCOC(=O)C1CCCN(C(=O)C2CCN(S(=O)(=O)c3ccc4ccccc4c3)CC2)C1 (centres undefined)	i	i	nt	-15.6	i	10*
Cc1ccc(S(=O)(=O)NC(CC(C)C)C(=O)N2CCC(C)CC2)cc1 (centres undefined)	i	i	-0.306	-13.4	i	i
CC(=O)C(=Nc1ccc(Cl)cc1Cl)NNc1cccc(Cl)c1	i	i	nt	-9.0	10*	i
CC1CCC(C(C)C)C(OC(=O)C[n+]2cc(-c3ccc(Cl)cc3)n3c2CCCCC3)C1 (centres undefined)	-9.79*	i	0.101	-25.4	6*	i
CC1Nc2ncnc(N3CCN(c4ccccc4)CC3)c2N(Cc2ccc(Br)cc2)C1=O (centres undefined)	i	-6.75*	nt	-16.2	i	i
Cc1nnc(SCC(=O)N2CCC(C(N)=O)CC2)s1	i	i	0.599	-9.7	i	i
Oc1ccc(C=NN=C2c3ccccc3-c3ccccc32)c(O)c1	-8.78*	nt	nt	nt	nt	nt
Cc1nc(C(=O)N2CCc3c([nH]c4ccccc34)C2c2ccccn2)cs1 (centres undefined)	i	i	-0.285	-4.9	i	i
ON=C1CCCCCCCC1	i	nt	nt	nt	nt	nt
O=C(NCc1cccc(CNC(=O)C(=O)NCC2CCCO2)c1)C(=O)NCC1CCCO1 (centres undefined)	i	i	0.0653	-5.0	i	i
CNCC(O)C(O)C(O)C(O)CO (centres undefined)	i	i	0.0572	-5.6	i	i
Cc1ccc(-c2nc3cc(NC(=O)C(C)C)ccc3o2)cc1	i	i	-0.558	-9.0	i	i
O=C(/C=C/c1cn(-c2ccccc2)nc1-c1cccnc1)N1CCCCC1	i	i	-1.76	-6.6	i	i
Cc1ccccc1Nc1nc(-c2sc(NC(=O)c3ccc([N+](=O)[O-])cc3)nc2C)cs1	nt	i	-0.539	-11.9	7*	i
COc1ccc(C)cc1NC(=O)C(OC(=O)CNC(=O)c1cc(C)cc(C)c1)c1ccccc1 (centres undefined)	i	-7.96*	-0.59	-5.1	i	i
NCCSc1c(-c2ccc(Cl)cc2)[nH]c2ccccc12	i	-7.31*	-1.29	-22.0	i	i
COc1cccc(C=NCC(C)N=Cc2cccc(OC)c2O)c1O (centres undefined)	i	i	-0.408	5.2*	i	i
c1ccc(Cn2c(NCc3ccncc3)nc3ccccc32)cc1	i	i	-0.297	-12.5	i	i
CC1(C)C[C@@H]2C[C@@](C)(CN2C(=O)c2cc(COc3cccc(C(F)(F)F)c3)on2)C1	i	i	nt	-14.2	7*	i
O=C(CC1S/C(=N/N=C2CCCCCC2)NC1=O)Nc1ccccc1C(F)(F)F (centres undefined)	i	i	nt	-8.5	i	i
O=C(N=Nc1c(O)n(Cc2ccccc2)c2ccccc12)c1ccncc1	i	i	-1.28	-7.1	i	i
O=C(Nc1ccc(Cl)cc1)N(Cc1nc2ccccc2c(=O)[nH]1)Cc1cccs1	i	i	-0.047	-3.1	i	i
COc1ccc(S(=O)(=O)Nc2nc3ccccc3s2)cc1OC	i	i	-0.144	4.7*	i	i
COc1ccc(-n2cc(-c3ccccc3)[n+]3c2CCCCC3)cc1	i	i	-0.0431	-17.4	i	i
